Activity calls are given as the source filed them. No cut-off for these calls is given here.
Assays:
[1] = Cytotoxicity against human HepG2 2.2.15 cells assessed as reduction in cell viability incubated for 5 days by MTT assay; type: cell-based; settings: time 5 day
Procedure, shortened: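 HepG2.2.15 cells were incubated with compound, then cell viability was measured. Mean ± SD of three independent experiments.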

[2] = Selectivity index, ratio of CC50 for human […] cells to EC50 for Hepatitis B virus; type: toxicity; settings: read-out: Ratio CC50/EC50
[3] = tested on: Hepatitis B virus; assay: Antiviral activity against Hepatitis B genotype D virus infected in HepG2 2.2.15 cells assessed as inhibition of viral DNA incubated for 5 days by qPCR analysis; type: functional, cell-based; settings: HepG2 2.2.15, 120 h
Procedure, shortened: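 HepG2.2.15 cells were incubated with compound for 5 days. HBV DNA was then purified from the culture supernatant and quantified by real-time PCR.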

[4] = Volume of distribution at steady state in Sprague-Dawley rat at 5 mg/kg, iv by LC-MS/MS analysis; type: ADME, organism-based; settings: in vivo, read-out: Vdss
Procedure, shortened: (§1)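 Male SD rats, 5 mg/kg given i.v. or p.o.; plasma concentration–time courses followed. Parameters: Tmax, Cmax, terminal T1/2, AUClast, AUC to infinity, total plasma clearance, Vss, oral bioavailability (Ft). Values are mean ± SD of at least three independent experiments.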

[5] = tested on: Hepatitis B virus; assay: Induction of recombinant Hepatitis B virus HBc (1-149)-His protein self-assembly expressed in Escherichia coli BL21 (DE3) at 30 uM by TEM analysis relative to control; settings: filed as modulator, time 3-5 day, TDE = time-dependent effect
[6] = tested on: Hepatitis B virus; assay: Induction of recombinant Hepatitis B virus HBc (1-149)-His protein self-assembly expressed in Escherichia coli BL21 (DE3) assessed as spherical shaped particles at 30 uM after 12 hrs of incubation by TEM analysis relative to control; settings: filed as modulator
[7] = target: Voltage-gated inwardly rectifying potassium channel KCNH2 (Homo sapiens, UniProt Q12809); assay: Inhibition of human ERG by fluorescence polarization assay
[8] = Metabolic stability in human liver microsomes assessed as compound remaining at 1 uM incubated for 30 mins by LC-MS/MS analysis; type: ADME, Microsome; settings: read-out: Stabilty
Procedure, shortened: (§2)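 Phase-I stability in rat or human liver microsomes, given as % remaining after 30 min, with half-life also derived. n = 3, mean ± SD.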

[9] = target: Cytochrome P450 2D6 (Homo sapiens, UniProt P10635); assay: Inhibition of human liver microsome CYP2D6 using dextromethorphan as substrate incubated for 20 mins by LC-MS/MS with HPLC analysis; type: ADME, microsomes
Procedure, shortened: (§3)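 Cocktail-substrate assay in human liver microsomes; IC50 reported for CYP1A2, 2C9, 2C19, 2D6 and 3A4. n = 3, mean ± SD.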

[10] = Metabolic stability in rat liver microsomes assessed as compound remaining at 1 uM incubated for 30 mins by LC-MS/MS analysis; type: ADME, Microsome; settings: read-out: Stabilty; procedure, shortened: as §2
[11] = Half life in Sprague-Dawley rat at 5 mg/kg, po by LC-MS/MS analysis; type: ADME, organism-based; settings: in vivo; procedure, shortened: as §1
[12] = tested on: Hepatitis B virus; assay: Induction of recombinant Hepatitis B virus HBc (1-149)-His protein self-assembly expressed in Escherichia coli BL21 (DE3) assessed as short rod-shaped particles at 30 uM after 12 hrs of incubation by TEM analysis relative to control; settings: filed as modulator
[13] = AUC (0 to infinity) in Sprague-Dawley rat at 5 mg/kg, po by LC-MS/MS analysis; type: ADME, organism-based; set-up: time infinity, route oral, dose 5 mg/kg; settings: in vivo; procedure, shortened: as §1
[14] = Oral bioavailability in Sprague-Dawley rat at 5 mg/kg by LC-MS/MS analysis; type: ADME, organism-based; settings: in vivo; procedure, shortened: as §1
[15] = Tmax in Sprague-Dawley rat at 5 mg/kg, po by LC-MS/MS analysis; type: ADME, organism-based; settings: in vivo; procedure, shortened: as §1
[16] = AUClast in Sprague-Dawley rat at 5 mg/kg, po by LC-MS/MS analysis; type: ADME, organism-based; set-up: time 0 - last, route oral, dose 5 mg/kg; settings: in vivo; procedure, shortened: as §1
[17] = target: Cytochrome P450 2C19 (Homo sapiens, UniProt P33261); assay: Inhibition of human liver microsome CYP2C19 using S-mephenytoin as substrate incubated for 20 mins by LC-MS/MS with HPLC analysis; type: ADME, microsomes; procedure, shortened: as §3
[18] = Protein binding in rat plasma at 5 uM incubated for 4 hrs by LC-MS/MS analysis; type: ADME, cell-free; settings: read-out: PPB (converted)
[19] = AUC (0 to infinity) in Sprague-Dawley rat at 5 mg/kg, iv by LC-MS/MS analysis; type: ADME, organism-based; set-up: time infinity, route intravenous, dose 5 mg/kg; settings: in vivo; procedure, shortened: as §1
[20] = tested on: Hepatitis B virus; assay: Induction of recombinant Hepatitis B virus HBc (1-149)-His protein self-assembly expressed in Escherichia coli BL21 (DE3) assessed as longer tubular shaped particles at 30 uM after 3 to 5 days of incubation by TEM analysis relative to control; settings: filed as modulator, time 3-5 day
[21] = Half life in Sprague-Dawley rat at 5 mg/kg, iv by LC-MS/MS analysis; type: ADME, organism-based; settings: in vivo; procedure, shortened: as §1
[22] = Stability in rat plasma assessed as compound remaining at 5 uM incubated for 4 hrs by LC-MS/MS analysis; type: ADME, cell-free; settings: read-out: Stabilty
Procedure, shortened: (§4)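 Incubated in rat or human plasma at 37 °C for 4 h; result is % compound remaining. n = 3, mean ± SD.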

[23] = AUClast in Sprague-Dawley rat at 5 mg/kg, iv by LC-MS/MS analysis; type: ADME, organism-based; set-up: route intravenous, time 0 - last, dose 5 mg/kg; settings: in vivo; procedure, shortened: as §1
[24] = Protein binding in human plasma at 5 uM incubated for 4 hrs by LC-MS/MS analysis; type: ADME, cell-free; settings: read-out: PPB (converted)
[25] = Clearance in Sprague-Dawley rat at 5 mg/kg, iv by LC-MS/MS analysis; type: ADME, organism-based; settings: in vivo; procedure, shortened: as §1
[26] = target: Cytochrome P450 2C9 (Homo sapiens, UniProt P11712); assay: Inhibition of human liver microsome CYP2C9 using tolbutamide as substrate incubated for 20 mins by LC-MS/MS with HPLC analysis; type: ADME, microsomes; procedure, shortened: as §3
[27] = tested on: Hepatitis B virus; assay: Induction of recombinant Hepatitis B virus HBc (1-149)-His protein self-assembly expressed in Escherichia coli BL21 (DE3) assessed as long rod-shaped particles at 30 uM after 3 to 5 days of incubation by TEM analysis relative to control; settings: filed as modulator, time 3-5 day
[28] = target: Cytochrome P450 3A4 (Homo sapiens, UniProt P08684); assay: Inhibition of human liver microsome CYP3A4 using […] as substrate incubated for 20 mins by LC-MS/MS with HPLC analysis; type: ADME, microsomes; procedure, shortened: as §3
[29] = target: T1, Cytochrome P450 1A2 (Homo sapiens, UniProt P05177); assay: Inhibition of human liver microsome CYP1A2 using phenacetin as substrate incubated for 20 mins by LC-MS/MS with HPLC analysis; type: ADME, microsomes; procedure, shortened: as §3
T1 sequence (P05177 whole entry): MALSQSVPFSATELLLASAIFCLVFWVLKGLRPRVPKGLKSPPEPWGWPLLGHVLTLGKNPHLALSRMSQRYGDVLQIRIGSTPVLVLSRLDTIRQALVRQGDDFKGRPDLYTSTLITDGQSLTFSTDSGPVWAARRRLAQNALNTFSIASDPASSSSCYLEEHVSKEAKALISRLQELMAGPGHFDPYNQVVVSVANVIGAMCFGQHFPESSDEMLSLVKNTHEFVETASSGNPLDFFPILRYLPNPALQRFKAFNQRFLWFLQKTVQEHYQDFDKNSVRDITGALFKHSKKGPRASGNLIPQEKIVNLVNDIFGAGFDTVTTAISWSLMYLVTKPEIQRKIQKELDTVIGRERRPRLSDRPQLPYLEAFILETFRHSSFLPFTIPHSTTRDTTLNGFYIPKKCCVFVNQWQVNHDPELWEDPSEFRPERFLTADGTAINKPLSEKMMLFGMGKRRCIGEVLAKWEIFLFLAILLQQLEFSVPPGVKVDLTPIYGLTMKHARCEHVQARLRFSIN

[30] = Metabolic stability in rat liver microsomes assessed as half life at 1 uM incubated for 30 mins by LC-MS/MS analysis; type: ADME, Microsome; procedure, shortened: as §2
[31] = Stability in human plasma assessed as compound remaining at 5 uM incubated for 4 hrs by LC-MS/MS analysis; type: ADME, cell-free; settings: read-out: Stabilty; procedure, shortened: as §4
[32] = Cmax in Sprague-Dawley rat at 5 mg/kg, po by LC-MS/MS analysis; type: ADME, organism-based; set-up: route oral, dose 5 mg/kg; settings: in vivo; procedure, shortened: as §1
[33] = Metabolic stability in human liver microsomes assessed as half life at 1 uM incubated for 30 mins by LC-MS/MS analysis; type: ADME, Microsome; procedure, shortened: as §2

Chain of Cytochrome P450 2D6 (P10635 whole entry): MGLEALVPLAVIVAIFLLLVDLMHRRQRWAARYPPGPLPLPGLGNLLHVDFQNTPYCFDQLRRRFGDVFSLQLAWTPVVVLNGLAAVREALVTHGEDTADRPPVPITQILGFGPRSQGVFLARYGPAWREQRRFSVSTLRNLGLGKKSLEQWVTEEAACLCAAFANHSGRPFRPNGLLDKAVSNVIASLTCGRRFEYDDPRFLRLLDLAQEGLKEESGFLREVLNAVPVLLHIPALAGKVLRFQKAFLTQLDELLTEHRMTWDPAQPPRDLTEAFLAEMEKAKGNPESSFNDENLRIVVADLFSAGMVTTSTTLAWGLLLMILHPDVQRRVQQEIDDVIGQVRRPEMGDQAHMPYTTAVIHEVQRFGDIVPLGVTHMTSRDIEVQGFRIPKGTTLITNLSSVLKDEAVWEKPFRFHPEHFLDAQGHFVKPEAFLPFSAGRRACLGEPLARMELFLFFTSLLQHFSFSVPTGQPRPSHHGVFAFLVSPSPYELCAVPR
Chain of Cytochrome P450 2C19 (P33261 whole entry): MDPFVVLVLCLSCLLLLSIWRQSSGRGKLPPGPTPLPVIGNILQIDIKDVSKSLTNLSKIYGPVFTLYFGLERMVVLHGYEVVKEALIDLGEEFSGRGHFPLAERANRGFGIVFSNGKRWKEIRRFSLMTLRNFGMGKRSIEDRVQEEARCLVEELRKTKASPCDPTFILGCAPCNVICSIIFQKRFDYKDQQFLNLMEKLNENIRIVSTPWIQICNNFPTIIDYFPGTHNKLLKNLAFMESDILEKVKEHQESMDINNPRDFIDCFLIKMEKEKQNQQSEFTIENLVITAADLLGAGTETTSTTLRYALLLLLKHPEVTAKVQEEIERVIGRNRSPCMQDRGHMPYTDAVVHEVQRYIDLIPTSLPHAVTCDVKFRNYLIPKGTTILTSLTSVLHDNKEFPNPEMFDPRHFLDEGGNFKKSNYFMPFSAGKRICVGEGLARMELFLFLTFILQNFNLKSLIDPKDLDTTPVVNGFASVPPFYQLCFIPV
Chain of Voltage-gated inwardly rectifying potassium channel KCNH2 (Q12809 whole entry): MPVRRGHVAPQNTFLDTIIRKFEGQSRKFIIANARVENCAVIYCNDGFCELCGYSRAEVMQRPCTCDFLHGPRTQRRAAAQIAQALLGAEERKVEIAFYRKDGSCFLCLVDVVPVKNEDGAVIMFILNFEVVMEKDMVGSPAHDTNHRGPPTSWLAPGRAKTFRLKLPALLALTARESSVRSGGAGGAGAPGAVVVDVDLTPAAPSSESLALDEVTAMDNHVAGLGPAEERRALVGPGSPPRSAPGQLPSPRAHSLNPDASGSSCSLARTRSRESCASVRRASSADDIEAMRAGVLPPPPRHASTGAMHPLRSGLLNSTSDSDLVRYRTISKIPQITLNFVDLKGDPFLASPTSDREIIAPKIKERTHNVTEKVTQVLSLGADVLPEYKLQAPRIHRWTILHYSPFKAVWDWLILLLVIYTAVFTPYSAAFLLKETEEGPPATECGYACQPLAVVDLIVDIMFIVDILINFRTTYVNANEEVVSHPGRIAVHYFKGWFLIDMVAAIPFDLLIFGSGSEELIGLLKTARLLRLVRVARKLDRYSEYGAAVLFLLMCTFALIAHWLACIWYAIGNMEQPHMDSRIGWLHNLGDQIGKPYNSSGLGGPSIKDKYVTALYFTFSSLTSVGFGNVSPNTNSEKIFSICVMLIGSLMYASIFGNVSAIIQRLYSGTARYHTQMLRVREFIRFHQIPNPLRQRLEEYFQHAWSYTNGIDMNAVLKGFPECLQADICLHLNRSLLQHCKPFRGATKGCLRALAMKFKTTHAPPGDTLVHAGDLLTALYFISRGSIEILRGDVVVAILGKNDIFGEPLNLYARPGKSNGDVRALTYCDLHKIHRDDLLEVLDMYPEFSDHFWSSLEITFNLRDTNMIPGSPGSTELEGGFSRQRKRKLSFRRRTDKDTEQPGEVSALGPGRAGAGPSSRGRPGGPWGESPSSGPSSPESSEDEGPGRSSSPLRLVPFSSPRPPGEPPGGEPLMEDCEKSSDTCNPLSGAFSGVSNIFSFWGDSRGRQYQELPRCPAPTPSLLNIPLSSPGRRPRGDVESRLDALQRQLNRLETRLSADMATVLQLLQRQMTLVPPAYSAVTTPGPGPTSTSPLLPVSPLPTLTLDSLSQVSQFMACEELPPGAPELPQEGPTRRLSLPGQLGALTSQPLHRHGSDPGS
Chain of Cytochrome P450 3A4 (P08684 whole entry): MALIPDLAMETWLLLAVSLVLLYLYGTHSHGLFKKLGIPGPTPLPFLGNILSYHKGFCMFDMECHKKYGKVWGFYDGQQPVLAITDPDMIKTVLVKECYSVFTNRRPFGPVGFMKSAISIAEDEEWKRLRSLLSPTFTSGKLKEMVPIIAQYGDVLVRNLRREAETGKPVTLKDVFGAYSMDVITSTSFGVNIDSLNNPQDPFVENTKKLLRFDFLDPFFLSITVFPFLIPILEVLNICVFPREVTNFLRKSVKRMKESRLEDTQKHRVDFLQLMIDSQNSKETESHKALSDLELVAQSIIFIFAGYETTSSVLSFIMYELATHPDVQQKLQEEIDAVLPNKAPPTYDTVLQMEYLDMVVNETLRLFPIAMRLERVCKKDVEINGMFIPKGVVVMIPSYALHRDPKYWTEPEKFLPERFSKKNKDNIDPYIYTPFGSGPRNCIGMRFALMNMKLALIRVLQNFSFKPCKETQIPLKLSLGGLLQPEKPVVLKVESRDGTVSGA
Chain of Cytochrome P450 2C9 (P11712 whole entry): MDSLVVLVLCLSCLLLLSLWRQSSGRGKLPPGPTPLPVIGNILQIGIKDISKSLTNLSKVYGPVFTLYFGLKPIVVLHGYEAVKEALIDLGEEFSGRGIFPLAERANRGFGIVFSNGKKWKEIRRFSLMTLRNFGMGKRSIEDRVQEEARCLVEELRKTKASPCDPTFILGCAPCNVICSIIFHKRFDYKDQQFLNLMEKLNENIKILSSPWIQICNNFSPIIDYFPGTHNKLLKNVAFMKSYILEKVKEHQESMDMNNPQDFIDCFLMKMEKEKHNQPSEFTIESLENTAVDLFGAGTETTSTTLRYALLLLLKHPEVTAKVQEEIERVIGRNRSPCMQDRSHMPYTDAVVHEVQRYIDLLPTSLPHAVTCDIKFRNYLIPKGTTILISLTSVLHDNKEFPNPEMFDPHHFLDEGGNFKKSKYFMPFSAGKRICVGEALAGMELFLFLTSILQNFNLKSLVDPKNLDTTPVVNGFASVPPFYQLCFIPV

## O=C(Nc1cc(F)c(F)c(F)c1)c1ccc(F)c(S(=O)(=O)N2CCC(O)CC2)c1
[1]
  CC50 at 120 h: 8.6 µM
[2]
  selectivity ratio: 8.3
[3]
  EC50: 1.04 µM

## N#Cc1cc(NC(=O)c2cc(S(=O)(=O)N3CCC(O)CC3)c(F)cc2N)ccc1F
[1]
  CC50 at 120 h: > 900 µM
[2]
  selectivity ratio: > 833
[3]
  EC50: 1.08 µM

## Nc1cc(F)c(S(=O)(=O)N2CCC(O)CC2)cc1C(=O)Nc1ccc(F)c(F)c1
[4]
  Vd: 2.88 L/kg
[5]
  inhibition: Tde
[6]
  Activity: Active
[7]
  IC50: 50 µM
[8]
  remaining at 0.5 h, 1 µM: 68.1%
[9]
  IC50: 29.3 µM
[10]
  remaining at 0.5 h, 1 µM: 67.9%
[11]
  half-life: 3.84 h
[12]
  Activity: Active
[13]
  AUC(0-inf): 2100 ng·h/mL
[14]
  bioavailability: 84.2%
[15]
  Tmax: 1.67 h
[16]
  AUC(0-t): 2080 ng·h/mL
[17]
  IC50: 18.3 µM
[18]
  fraction unbound at 4 h, 5 µM: 0.073
[19]
  AUC(0-inf): 2500 ng·h/mL
[20]
  Activity: Active
[1]
  CC50 at 120 h: 16 µM
[21]
  half-life: 1.22 h
[22]
  remaining at 4 h, 5 µM: 84.6%
[23]
  AUC(0-t): 2450 ng·h/mL
[24]
  fraction unbound at 4 h, 5 µM: 0.035
[25]
  clearance: 34.2 mL/min/kg
[2]
  selectivity ratio: 53.3
[3]
  EC50: 0.3 µM
[26]
  IC50: 25 µM
[27]
  Activity: Active
[28]
  IC50: 41 µM
[29]
  IC50: > 100 µM
[30]
  half-life at 1 µM: 0.867 h
[31]
  remaining at 4 h, 5 µM: 93.6%
[32]
  Cmax: 480 ng/mL
[33]
  half-life at 1 µM: 1.24 h

## Nc1cc(F)c(S(=O)(=O)N2CCC(O)CC2)cc1C(=O)Nc1ccc(Cl)c(F)c1
[1]
  CC50 at 120 h: 20.3 µM
[2]
  selectivity ratio: 9.3
[3]
  EC50: 2.18 µM

## Nc1cc(F)c(S(=O)(=O)N2CCC(O)CC2)cc1C(=O)Nc1ccc(C(F)(F)F)c(F)c1
[1]
  CC50 at 120 h: 5.9 µM
[3]
  EC50: > 3.3 µM

## Nc1cc(F)c(S(=O)(=O)N2CCC(O)CC2)cc1C(=O)Nc1cccc(F)c1
[1]
  CC50 at 120 h: 29.3 µM
[2]
  selectivity ratio: 35.3
[3]
  EC50: 0.83 µM

## Nc1cc(F)c(S(=O)(=O)N2CCC(O)CC2)cc1C(=O)Nc1ccc(F)cc1
[1]
  CC50 at 120 h: 45.8 µM
[2]
  selectivity ratio: 80.4
[3]
  EC50: 0.57 µM

## Nc1cc(F)c(S(=O)(=O)N2CCC(O)CC2)cc1C(=O)Nc1ccc(F)c(C(F)(F)F)c1
[1]
  CC50 at 120 h: 47.3 µM
[2]
  selectivity ratio: 21.7
[3]
  EC50: 2.18 µM
